Measurements reported in ChEMBL document CHEMBL3351544, “Discovery of (S)-1-(1-(Imidazo[1,2-a]pyridin-6-yl)ethyl)-6-(1-methyl-1H-pyrazol-4-yl)-1H-[1,2,3]triazolo[4,5-b]pyrazine (volitinib) as a highly potent and selective mesenchymal-epithelial transition factor (c-Met) inhibitor in clinical development for treatment of cancer” (J Med Chem, 2014).
In brackets after ≈: the same amount, converted by molar mass. One block for each compound: values may come before it.

Columns and labels:
[1] = Solubility of the compound in aqueous buffer at pH 7.4 by HPLC method; type: physicochemical
Method in brief: (§1)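 Excess solid shaken 48 h at 20 °C in pH 1.2 KCl/HCl buffer or pH 7.4 sodium phosphate buffer. Centrifuged 10 min at 4000 rpm, supernatant diluted in mobile phase and quantified by HPLC.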

[2] = Solubility of the compound in aqueous buffer at pH 1.2 by HPLC method; type: physicochemical; method in brief: as §1
NCI-H441 = assay: Antiproliferative activity against human NCI-H441 cells assessed as HGF-induced proliferation after 72 hrs by MTT assay; conditions: NCI-H441, 72 h
[3] = Metabolic stability in mouse liver microsomes assessed as compound remaining at 1 uM after 30 mins; type: ADME; conditions: read-out: Stability
Method in brief: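 Compound at 1 µM incubated in duplicate with mouse liver microsomes (0.5 mg/mL). Final 3 mM MgCl2 and 1 mM EDTA, NADPH-regenerating system in 50 mM potassium phosphate, pH 7.4. Incubated at 37 °C for 0 and 30 min, DMSO at most 0.1%. Quenched with cold acetonitrile containing internal standard, centrifuged, supernatant analysed. Reported as % parent remaining.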

[4] = biological target: T1, Hepatocyte growth factor receptor (Homo sapiens, UniProt P08581); assay: Inhibition of c-Met (unknown origin) using Poly E4Y substrate and ATP incubated for 45 mins by fluorescence polarization assay
[5] = biological target: T1, Hepatocyte growth factor receptor; assay: Inhibition of c-Met autophosphorylation in human NCI-H441 cells for 1 hr by ELISA; type: cell-based
[6] = Oral bioavailability in ICR mouse at 14.1 mg/kg; type: ADME, organism-based; conditions: in vivo
Method in brief: (§2)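 Male ICR mice, n=3. Oral dose 14.1 mg/kg as a suspension in 0.5% CMC acidified with HCl to pH 2.1. Paired iv arm at 2.5 mg/kg in saline with 10% Solutol HS 15, 10% ethanol and 0.25% DMSO. Staggered blood sampling between 5 min and 24 h post-dose. Plasma levels measured by LC/MS/MS.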

[7] = Cmax in ICR mouse at 14.1 mg/kg, po; type: ADME, organism-based; parameters: dose 14.1 mg/kg, route oral; conditions: in vivo; method in brief: as §2
[8] = AUC (0 to 8 hrs) in ICR mouse at 14.1 mg/kg, po; type: ADME, organism-based; parameters: time < 8 hr, dose 14.1 mg/kg, route oral; conditions: plasma; method in brief: as §2
[9] = Apparent volume of distribution in ICR mouse at 2.5 mg/kg, iv; type: ADME, organism-based; parameters: dose 2.5 mg/kg, route intravenous; conditions: in vivo, read-out: Vz
Method in brief: (§3)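 Male ICR mice, n=3, given 2.5 mg/kg iv in saline containing 10% Solutol HS 15, 10% ethanol and 0.25% DMSO. Blood sampled at staggered times from 5 min to 24 h. Plasma concentrations measured by LC/MS/MS. Parameters derived from the iv dosing.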

[10] = Plasma clearance in ICR mouse at 2.5 mg/kg, iv; type: ADME, organism-based; parameters: dose 2.5 mg/kg, route intravenous; method in brief: as §3
[11] = Half life in ICR mouse at 14.1 mg/kg, po; type: ADME, organism-based; parameters: dose 14.1 mg/kg, route oral; conditions: in vivo; method in brief: as §2
Mus musculus [12] = assay: Inhibition of c-Met autophosphorylation in mouse xenografted with human NCI-H441 cells at 3 mg/kg, po administered as single doss after 6 hrs by ELISA method; type: functional; conditions: NCI-H441, 6 h
Method in brief: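 Female athymic mice, 6-8 weeks old, n=4, co-implanted subcutaneously with 2×10^6 NCI-H441 cells and 1×10^6 HGF-secreting MRC-5 cells. At 300 mm3, about two weeks, given a single 3 mg/kg oral dose in 0.5% CMC, pH 2.1. Tumours harvested at 6 h and homogenised in lysis buffer with phosphatase and protease inhibitors. Phospho-Met and total Met measured by ELISA, compared with vehicle.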

[13] = Antitumor activity against human U87MG cells xenografted in mouse model assessed as tumor growth inhibition at 2.5 mg/kg, po once daily up to 21 days; type: functional, U-87MG ATCC; conditions: U-87 MG, 504 h, read-out: TGI
Method in brief: (§4)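 Female athymic nude mice, 6-8 weeks old, inoculated in the flank with 3×10^6 U87MG glioma cells. Randomised once tumours reached 200 mm3. Dosed orally once daily for 21 days in 0.5% CMC-Na, pH 2.1, against vehicle controls. Tumour size measured 2-3 times weekly; volume = L×W²/2. %TGI from change in mean volume, first to last treatment day. Body weight recorded.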

[14] = Antitumor activity against human U87MG cells xenografted in mouse model assessed as tumor growth inhibition at 1 mg/kg, po once daily up to 21 days; type: functional, U-87MG ATCC; conditions: U-87 MG, 504 h, read-out: TGI; method in brief: as §4
[15] = Metabolic stability in human liver S9 fraction assessed as compound remaining in presence of NADPH at 1 mg/mL after 60 mins by LC-MS/PDA analysis; type: ADME, subcellular; conditions: read-out: Stability
Method in brief: (§5)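 Compound incubated at 37 °C for 0 and 60 min with human liver S9 (1 mg/ml). Buffer was 50 mM potassium phosphate, pH 7.4, with 3 mM MgCl2 and 1 mM EDTA, with or without an NADPH-regenerating system. Stopped with ice-cold acetonitrile, supernatant dried and reconstituted in 50% methanol. Analysed by LC-MSn/PDA; relative amounts estimated from UV peak intensity at 348 nm.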

[16] = Metabolic stability in human liver S9 fraction assessed as compound remaining in absence of NADPH at 1 mg/mL after 60 mins by LC-MS/PDA analysis; type: ADME; conditions: read-out: Stability; method in brief: as §5
Mus musculus [17] = assay: Toxicity in human U87MG cells xenografted mouse model assessed as body weight loss at 1 to 10 mg/kg, po once daily up to 21 days; type: organism-based, U-87MG ATCC; parameters: dose 1-10 mg/kg, route oral; conditions: in vivo, 504 h; method in brief: as §4
[18] = Antitumor activity against human U87MG cells xenografted in mouse model assessed as tumor growth inhibition at 10 mg/kg, po once daily up to 21 days; type: functional, U-87MG ATCC; conditions: U-87 MG, 504 h, read-out: TGI; method in brief: as §4
U-87MG ATCC = assay: Antitumor activity against human U87MG cells xenografted in mouse model assessed as tumor growth inhibition at 1 to 10 mg/kg, po once daily up to 21 days; type: functional, organism-based
Method in brief: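 Female athymic nude mice (6-8 weeks) inoculated in the flank with U87MG glioma cells (3×10^6/mouse). At 200 mm3 tumours, randomized to vehicle or treatment. Oral dosing once daily at 1.0, 2.5 and 10.0 mg/kg in 0.5% CMC-Na, pH 2.1, for 21 days. Tumour size measured 2-3 times weekly, TV=(L×W²)/2. %TGI from mean volume change from first to last treatment day versus vehicle.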

solubility [1]: 0.02 mg/mL (≈ 0.0553 mM)
solubility [2]: 20.9 mg/mL (≈ 57.8 mM)
SMILES: C[C@@H](c1ccc2nccn2c1)n1nnc2nc(O)c(-c3cnn(C)c3)nc21

IC50 (NCI-H441): 25 nM
remaining at 0.5 h, 1 µM [3]: 82.6%
SMILES: OCCn1cc(-c2cnc3nnn(Cc4c[nH]c5ncccc45)c3n2)cn1

IC50 [4]: > 1000 nM
SMILES: Cn1cc(-c2cnc3nnn(Cc4ccc5ncccc5c4)c3c2)cn1

IC50 (NCI-H441): 16 nM
SMILES: C[C@@H](c1ccn2nccc2c1)n1nnc2ncc(-c3cnn(CCO)c3)nc21

IC50 (NCI-H441): 113 nM
IC50 [5]: 32 nM
IC50 [4]: 32 nM
SMILES: C[C@H](c1ccc2nccn2c1)n1nnc2ncc(-c3cnn(C)c3)nc21

IC50 (NCI-H441): 177 nM
remaining at 0.5 h, 1 µM [3]: 23.5%
SMILES: Cn1cc(-c2cnc3nnn(Cc4cc5cnccc5s4)c3n2)cn1

IC50 (NCI-H441): 77 nM
remaining at 0.5 h, 1 µM [3]: 63.6%
SMILES: FC(F)(F)Cn1cc(-c2cnc3nnn(Cc4ccn5nccc5c4)c3n2)cn1

IC50 (NCI-H441): 287 nM
SMILES: OCCn1cc(-c2cnc3nnn(Cc4n[nH]c5ncccc45)c3n2)cn1

IC50 (NCI-H441): 178 nM
remaining at 0.5 h, 1 µM [3]: 19.4%
SMILES: Cn1cc(-c2cnc3nnn(Cc4cc5[nH]ncc5s4)c3n2)cn1

IC50 (NCI-H441): 183 nM
remaining at 0.5 h, 1 µM [3]: 36.7%
SMILES: Cn1cc(-c2cnc3nnn(Cc4ccn5nccc5c4)c3n2)cn1

IC50 (NCI-H441): 66 nM
remaining at 0.5 h, 1 µM [3]: 93.3%
bioavailability [6]: 90.8%
Cmax [7]: 1920 ng/mL
AUC(0-t) at 8 h [8]: 7000 ng·h/mL
Vd [9]: 2.4 L/kg
clearance [10]: 21.5 mL/min/kg
half-life [11]: 3.7 h
SMILES: OCCn1cc(-c2cnc3nnn(Cc4ccn5nccc5c4)c3n2)cn1

IC50 (NCI-H441): 66 nM
remaining at 0.5 h, 1 µM [3]: 102%
SMILES: Cn1cc(-c2cnc3nnn(Cc4n[nH]c5ncccc45)c3n2)cn1

IC50 (NCI-H441): 6 nM
solubility [1]: 0.02 mg/mL (≈ 0.0579 mM)
bioavailability [6]: 27.2%
remaining at 1 h [15]: 99.1%
IC50 [5]: 3 nM
remaining at 1 h [16]: 99.7%
Cmax [7]: 4950 ng/mL
solubility [2]: 31.8 mg/mL (≈ 92.1 mM)
AUC(0-t) at 8 h [8]: 5590 ng·h/mL
Vd [9]: 1.2 L/kg
clearance [10]: 11 mL/min/kg
IC50 [4]: 5 nM
half-life [11]: 1.7 h
SMILES: C[C@@H](c1ccc2nccn2c1)n1nnc2ncc(-c3cnn(C)c3)nc21 [SAVOLITINIB]
inhibition in vivo at 3 mg/kg (Mus musculus [12]): 84.7%
inhibition in vivo at 2.5 mg/kg [13]: 76.6%
inhibition in vivo at 1 mg/kg [14]: 52.8%
Activity (Mus musculus [17]): Non-toxic
inhibition in vivo at 10 mg/kg [18]: 92.8%
TGI (U-87MG ATCC): Dose-dependent effect

IC50 (NCI-H441): 70 nM
remaining at 0.5 h, 1 µM [3]: 83%
SMILES: FC(F)(F)Cn1cc(-c2cnc3nnn(Cc4n[nH]c5ncccc45)c3n2)cn1

IC50 (NCI-H441): 443 nM
SMILES: Cn1cc(-c2cnc3nnn(Cc4ccc5nccn5n4)c3n2)cn1

IC50 (NCI-H441): 184 nM
SMILES: OCCn1cc(-c2cnc3nnn(Cc4ccc5nccn5c4)c3n2)cn1

IC50 (NCI-H441): 172 nM
SMILES: N#Cc1ccc(-c2cnc3nnn(Cc4n[nH]c5ncccc45)c3n2)cn1

IC50 (NCI-H441): 203 nM
SMILES: N#Cc1ccc(-c2cnc3nnn(Cc4ccc5nccn5c4)c3n2)cn1

IC50 (NCI-H441): 104 nM
SMILES: FC(F)(F)Cn1cc(-c2cnc3nnn(Cc4ccc5nccn5c4)c3n2)cn1

IC50 (NCI-H441): 425 nM
SMILES: Cn1cc(-c2cnc3nnn(Cc4ccc5ncnn5c4)c3n2)cn1

IC50 (NCI-H441): 165 nM
SMILES: C[C@H](c1ccn2nccc2c1)n1nnc2ncc(-c3cnn(CCO)c3)nc21

IC50 (NCI-H441): 73 nM
remaining at 0.5 h, 1 µM [3]: 70.8%
bioavailability [6]: 46%
Cmax [7]: 1380 ng/mL
AUC(0-t) at 8 h [8]: 1070 ng·h/mL
Vd [9]: 5.4 L/kg
clearance [10]: 71.3 mL/min/kg
half-life [11]: 1.3 h
SMILES: Cn1cc(-c2cnc3nnn(Cc4ccc5nccn5c4)c3n2)cn1

IC50 (NCI-H441): 116 nM
SMILES: Fc1ccc(-c2cnc3nnn(Cc4ccc5nccn5c4)c3n2)cc1
